Results gathered from unrelated publications.
Each line is one published result; the experiments were not run side by side.
Cell line: K562
Observed: cell growth or viability

For `O=C(NC1CC1)c1ccc(-c2nc3ccc4[nH]ncc4c3c3c2CCCC3)cc1`, the GI50 was 4.1 µM (resazurin; 72 h).
`FC(F)(F)c1cc(OCc2cc(-c3ccccn3)no2)c2ccccc2n1` gave an IC50 of over 100 µM (MTS; 72 h).
The GI50 of `CCN(CC)CCNC(=O)c1ccc(-c2nc3ccc4[nH]ncc4c3c3c2CCCC3)cc1` is reported as 3.6 µM (resazurin; 72 h).
With `C=C(NC(=O)C(=C)NC(=O)c1csc(C2=N[C@@H]3c4csc(n4)[C@H]4NC(=O)c5csc(n5)[C@H]([C@](C)(O)[C@@H](C)O)NC(=O)[C@H]5CSC(=N5)/C(=C/C)NC(=O)[C@H]([C@@H](C)O)NC(=O)c5csc(n5)[C@]3(CC2)NC(=O)[C@H](C)NC(=O)C(=C)NC(=O)[C@H](C)NC(=O)[C@H]([C@@H](C)CC)N[C@@H]2C=Cc3c([C@H](C)O)cc(nc3[C@H]2O)C(=O)O[C@@H]4C)n1)C(N)=O` the EC50 was 0.6 µM.
`N#Cc1ccc(-c2cc(COc3cc(=O)oc4ccccc34)on2)cc1` gave an IC50 of over 100 µM (MTS; 72 h).
`O=C(c1ccc(/C=C/c2n[nH]c3ccccc23)cc1)N1CCNCC1` has a GI50 of about 0.4 µM.
`Cc1nc(Nc2ncc(C(=O)Nc3c(C)cccc3Cl)s2)cc(N2CC[C@H](O)C2)n1` gave an inhibition of 90% (ATP luminescence; 10 µM; 72 h).
`Nc1ccccc1NC(=O)c1ccc(Cn2cnc3c(Nc4ccc(Cl)cc4)ncnc32)cc1` gave an IC50 of 17.5 µM (MTT; 72 h).
`O=c1cc(OCc2cc(-c3ccccn3)no2)c2ccccc2o1` gave an IC50 of over 100 µM (MTS; 72 h).
`Nc1ccccc1NC(=O)c1ccc(Cn2cnc3c(Nc4ccc(Br)cc4F)ncnc32)cc1` has an IC50 of 30.1 µM (MTT; 72 h).
The GI50 of `CN(C)CCNC(=O)c1ccc(-c2nc3ccc4[nH]ncc4c3c3c2CC(C)(C)CC3)cc1` is reported as 3.7 µM (resazurin; 72 h).
`FC(F)(F)c1cc(OCc2cc(-c3ccccc3)no2)c2ccccc2n1` gave an IC50 of over 100 µM (MTS; 72 h).
The GI50 of `Cc1n[nH]c2ccc3nc(-c4ccc(C(=O)N(C)CCN(C)C)cn4)c4c(c3c12)CCCCC4` is reported as over 10 µM (resazurin; 72 h).
For `O=C(Nc1ccc(OC(F)(F)Cl)cc1)c1cnc(N2CC[C@@H](O)C2)c(-c2cc[nH]n2)c1`, the EC50 was 0.005 µM (ATP luminescence; 72 h).
